Results as given in ChEMBL document CHEMBL4715795, “Urolinin: The First Linear Peptidic Urotensin-II Receptor Agonist” (J Med Chem, 2016).
The source made the active and inactive calls. The calls are words filed in the database; no cut-off is given here. Numbered stars: 1 amine (or outer) side, 2 acyl side, 3 side chain; on linkers, the order of the positions; unused ones are H or OH. Bridge positions count the residues as written; N and C are the ends. Square brackets hold non-standard residues; d marks the D form. Peptide text beside a SMILES is read from it. ξ: configuration not given here. Tyr(3-NO2) = N[C@@H](Cc1ccc(O)c([N+](=O)[O-])c1)C(=O)O; X1 = O=C([C@H](Cc1ccc(O)c(S(=O)(=O)O)c1)N[*:1])[*:2]; 2Nal = N[C@@H](Cc1ccc2ccccc2c1)C(=O)O; ξ2Nal = NC(Cc1ccc2ccccc2c1)C(=O)O

Columns and labels:
Urotensin-2 receptor [1] = biological target: T1, Urotensin-2 receptor (Homo sapiens, UniProt Q9UKP6); test: Agonist activity at human U-IIR expressed in HEK293-A cells by Fluo4-AM dye based intracellular calcium mobilization assay; assay type: functional, cell-based
T1 sequence (Q9UKP6 whole entry): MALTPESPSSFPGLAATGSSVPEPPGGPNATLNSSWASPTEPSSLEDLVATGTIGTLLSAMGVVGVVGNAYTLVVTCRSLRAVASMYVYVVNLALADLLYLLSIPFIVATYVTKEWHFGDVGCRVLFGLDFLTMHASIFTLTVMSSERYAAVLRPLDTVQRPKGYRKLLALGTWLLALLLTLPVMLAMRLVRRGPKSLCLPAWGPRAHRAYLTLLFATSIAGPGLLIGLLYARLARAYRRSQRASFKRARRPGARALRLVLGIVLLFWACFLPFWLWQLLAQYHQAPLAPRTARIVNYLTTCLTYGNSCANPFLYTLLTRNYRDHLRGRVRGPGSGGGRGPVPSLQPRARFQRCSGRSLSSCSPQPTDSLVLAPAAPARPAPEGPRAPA

Urotensin-2 receptor [2] = biological target: T1, Urotensin-2 receptor; test: Displacement of [125I-Tyr9]-U-II from human U-IIR expressed in HEK293-A cells incubated for 30 mins by gamma counting based competition radioligand binding assay; assay type: cell-based
[3] = Half life in 25% human serum by RP-HPLC analysis; assay type: ADME, cell-free
In short: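 Peptide at 50 μg/mL final in RPMI with 25% (v/v) human serum, pre-equilibrated at 37 °C. Samples taken at set times into 6% TCA, iced 15 min, spun at 18000g. Supernatant run on C18 RP-HPLC, 25–80% acetonitrile gradient over 15 min at 30 °C, absorbance at 214 and 280 nm.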

VSMC [4] = test: Agonist activity at U-IIR in pig aorta VSMC assessed as increase of ERK1/2 phosphorylation incubated for 15 mins by Western blot analysis relative to control; conditions: Sus scrofa, filed as agonist
In short: (§1)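 Primary smooth muscle cells from aortas of 4–6-month-old domestic pigs, grown from minced-tissue explants and used at passages 5–10. Cells were grown to 80% confluence, then exposed to peptide at 5 or 500 nM in 0.1% FCS/DMEM for 15 min. Lysates were taken in Tris/SDS buffer and probed on Western blot for phospho-ERK1/2 (Thr202/Tyr204). Signal was normalized to total ERK1/2 and to the untreated control. n = 2–4 independent experiments, each with 3–6 replicates.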

VSMC [5] = test: Agonist activity at U-IIR in pig aorta VSMC assessed as increase of ERK1/2 phosphorylation at 500 nM incubated for 15 mins by Western blot analysis relative to control; conditions: Sus scrofa, filed as agonist; in short: as §1
VSMC [6] = test: Agonist activity at U-IIR in pig aorta VSMC assessed as increase of ERK1/2 phosphorylation at 5 nM incubated for 15 mins by Western blot analysis relative to control; conditions: Sus scrofa; in short: as §1

Compound | EC50 (Urotensin-2 receptor [1]) [nM] | IC50 (Urotensin-2 receptor [2]) [nM] | half-life [3] [min] | also measured
CCC(NC(=O)[C@H](Cc1ccc(O)cc1)NC(=O)[C@H](CCCCN)NC(=O)[C@H](Cc1c[nH]c2ccccc12)NC(=O)[C@H](Cc1c[nH]c2ccccc12)NC(=O)[C@@H](N)CC(N)=O)C(N)=O (some centres undefined) | 60 | > 10000 | 50 | –
CCC(NC(=O)[C@H](Cc1ccc(O)cc1)NC(=O)[C@H](CCCCN)NC(=O)[C@H](Cc1c[nH]c2ccccc12)NC(=O)C(Cc1ccc2ccccc2c1)NC(=O)[C@@H](N)CC(N)=O)C(N)=O (some centres undefined) | 108 | 7880 | 34 | –
CC(C)[C@H](NC(=O)[C@@H]1CSSC[C@H](NC(=O)[C@H](CC(=O)O)NC(=O)[C@@H]2CCCN2C(=O)[C@@H](NC(=O)[C@@H](N)CCC(=O)O)[C@@H](C)O)C(=O)N[C@@H](Cc2ccccc2)C(=O)N[C@@H](Cc2c[nH]c3ccccc23)C(=O)N[C@@H](CCCCN)C(=O)N[C@@H](Cc2ccc(O)cc2)C(=O)N1)C(=O)O | – | – | – | Activity (VSMC [4]): Dose-dependent effect; fold change (FC) (VSMC [5]): 2.4; Activity (VSMC [6]): inactive
NCCCC[C@H](NC(=O)[C@H](Cc1c[nH]c2ccccc12)NC(=O)[C@@H](N)Cc1ccccc1)C(=O)N[C@@H](Cc1ccc(O)cc1)C(N)=O (H-FWKY-NH2) | 179 | – | – | –
NCCCC[C@H](NC(=O)[C@H](Cc1c[nH]c2ccccc12)NC(=O)[C@H](Cc1c[nH]c2ccccc12)NC(=O)[C@@H](N)CC(N)=O)C(=O)N[C@@H](Cc1ccc(O)c(S(=O)(=O)O)c1)C(=O)N[C@@H](CS)C(N)=O (H-NWWK[X1]C-NH2) | 330 | > 10000 | 11 | –
NCCCC[C@H](NC(=O)[C@H](Cc1c[nH]c2ccccc12)NC(=O)C(Cc1ccc2ccccc2c1)NC(=O)[C@@H](N)CC(N)=O)C(=O)N[C@@H](Cc1ccc(O)cc1)C(=O)N[C@@H](CS)C(N)=O (some centres undefined) (H-N[ξ2Nal]WKYC-NH2) | 74.9 | 3060 | 17 | –
NCCCC[C@H](NC(=O)[C@H](Cc1c[nH]c2ccccc12)NC(=O)[C@@H](N)Cc1ccccc1)C(N)=O (H-Phe-Trp-Lys-NH2) | > 10000 | – | – | –
NCCCC[C@H](NC(=O)[C@@H](N)Cc1c[nH]c2ccccc12)C(=O)N[C@@H](Cc1ccc(O)cc1)C(N)=O (H-Trp-Lys-Tyr-NH2) | > 10000 | – | – | –
H-CFWKY-NH2 | 201 | – | – | –
H-DNFWKYCV-NH2 | 155 | – | – | –
H-FWKYC-NH2 | 141 | – | – | –
H-NWWKYD-NH2 | 50.4 | – | – | –
H-NWWKYE-NH2 | 65.6 | – | – | –
H-NWWKYS-NH2 | 91.5 | – | – | –
H-NWWKYT-NH2 | 143 | – | – | –
H-TWWKYC-NH2 | 103 | – | – | –

Continued by falling EC50 (Urotensin-2 receptor [1]), values first:

EC50 (Urotensin-2 receptor [1]) [nM] | IC50 (Urotensin-2 receptor [2]) [nM] | half-life [3] [min] | Compound | also measured
32.6 | 300 | 19 | H-DVFWKYCV-NH2 | –
29.8 | – | – | H-DHFWKYCV-NH2 | –
25.5 | 4890 | 770 | CCC(NC(=O)[C@H](Cc1ccc(O)cc1)NC(=O)[C@H](CCCCN)NC(=O)[C@H](Cc1c[nH]c2ccccc12)NC(=O)[C@H](Cc1ccc2ccccc2c1)NC(=O)[C@H](N)CC(N)=O)C(N)=O (some centres undefined) | –
23 | 4830 | 3120 | CCC(NC(=O)[C@H](Cc1ccc(O)cc1)NC(=O)[C@H](CCCCN)NC(=O)[C@H](Cc1c[nH]c2ccccc12)NC(=O)[C@H](Cc1c[nH]c2ccccc12)NC(=O)[C@H](N)CC(N)=O)C(N)=O (some centres undefined) | Activity (VSMC [4]): Dose-dependent effect; fold change (FC) (VSMC [5]): 1.9; Activity (VSMC [6]): inactive
15.7 | 163 | 23 | NCCCC[C@H](NC(=O)[C@H](Cc1c[nH]c2ccccc12)NC(=O)[C@H](Cc1c[nH]c2ccccc12)NC(=O)[C@@H](N)CC(N)=O)C(=O)N[C@@H](Cc1ccc(O)c([N+](=O)[O-])c1)C(=O)N[C@@H](CS)C(N)=O (H-NWWK[Tyr(3-NO2)]C-NH2) | –
11.2 | – | – | H-TVFWKYCV-NH2 | –
10.2 | 890 | 15 | COc1ccc(C[C@H](NC(=O)[C@H](CCCCN)NC(=O)[C@H](Cc2c[nH]c3ccccc23)NC(=O)[C@H](Cc2c[nH]c3ccccc23)NC(=O)[C@@H](N)CC(N)=O)C(=O)N[C@@H](CS)C(N)=O)cc1 (H-NWWKY(Me)C-NH2) | –
10 | 1550 | 19 | H-NWWKYC-NH2 | –
9.63 | – | – | H-QVFWKYCV-NH2 | –
8.13 | 430 | 37 | NCCCC[C@H](NC(=O)[C@H](Cc1c[nH]c2ccccc12)NC(=O)[C@H](Cc1ccc2ccccc2c1)NC(=O)[C@@H](N)CC(N)=O)C(=O)N[C@@H](Cc1ccc(O)c([N+](=O)[O-])c1)C(=O)N[C@@H](CS)C(N)=O (H-N[2Nal]WK[Tyr(3-NO2)]C-NH2) | –
4.8 | – | – | CC(C)[C@H](NC(=O)[C@@H]1CSSC[C@H](NC(=O)[C@@H](N)Cc2ccccc2)C(=O)N[C@@H](Cc2ccccc2)C(=O)N[C@@H](Cc2c[nH]c3ccccc23)C(=O)N[C@@H](CCCCN)C(=O)N[C@@H](Cc2ccc(O)cc2)C(=O)N1)C(N)=O (H-FCFWKYCV-NH2; disulfide 2-7) | –
3.9 | – | – | CC(C)[C@H](NC(=O)[C@@H]1CSSC[C@H](NC(=O)[C@@H](N)[C@@H](C)O)C(=O)N[C@@H](Cc2ccccc2)C(=O)N[C@@H](Cc2c[nH]c3ccccc23)C(=O)N[C@@H](CCCCN)C(=O)N[C@@H](Cc2ccc(O)cc2)C(=O)N1)C(N)=O (H-TCFWKYCV-NH2; disulfide 2-7) | –
3.8 | – | – | NCCCC[C@@H]1NC(=O)[C@H](Cc2c[nH]c3ccccc23)NC(=O)[C@H](Cc2ccccc2)NC(=O)[C@@H](N)CSSC[C@@H](C(N)=O)NC(=O)[C@H](Cc2ccc(O)cc2)NC1=O (H-CFWKYC-NH2; disulfide 1-6) | –
3.47 | 1090 | 55 | CCC(NC(=O)[C@H](Cc1ccc(O)c([N+](=O)[O-])c1)NC(=O)[C@H](CCCCN)NC(=O)[C@H](Cc1c[nH]c2ccccc12)NC(=O)[C@H](Cc1c[nH]c2ccccc12)NC(=O)[C@@H](N)CC(N)=O)C(N)=O (some centres undefined) | –
1.99 | – | – | CC(C)[C@H](NC(=O)[C@@H]1CSSC[C@H](NC(=O)[C@@H](N)CCC(N)=O)C(=O)N[C@@H](Cc2ccccc2)C(=O)N[C@@H](Cc2c[nH]c3ccccc23)C(=O)N[C@@H](CCCCN)C(=O)N[C@@H](Cc2ccc(O)cc2)C(=O)N1)C(N)=O (H-QCFWKYCV-NH2; disulfide 2-7) | –
0.83 | – | – | CC(C)[C@H](NC(=O)[C@@H]1CSSC[C@H](N)C(=O)N[C@@H](Cc2ccccc2)C(=O)N[C@@H](Cc2c[nH]c3ccccc23)C(=O)N[C@@H](CCCCN)C(=O)N[C@@H](Cc2ccc(O)cc2)C(=O)N1)C(N)=O (H-CFWKYCV-NH2; disulfide 1-6) | –
0.45 | 0.9 | 372 | CC(C)[C@H](NC(=O)[C@@H]1CSSC[C@H](NC(=O)[C@@H](N)CC(=O)O)C(=O)N[C@@H](Cc2ccccc2)C(=O)N[C@@H](Cc2c[nH]c3ccccc23)C(=O)N[C@@H](CCCCN)C(=O)N[C@@H](Cc2ccc(O)cc2)C(=O)N1)C(N)=O (H-DCFWKYCV-NH2; disulfide 2-7) | –
